Data reported in ChEMBL document CHEMBL1125497, “Synthesis and anticonvulsant activity of enaminones” (J Med Chem, 1992).

How the values were obtained:
[1] = Antiepileptic activity in male CF1 mice 0.5 hr after oral administration measured in neurological toxicity (Tox) test at a dose of 10 mg/kg (no. of animals treated /protected); activity value is 0/4; assay type: functional, Mus musculus
[2] = Antiepileptic activity in male CF1 mice 0.25 hr after oral administration measured in maximum electroshock seizure(MES) test at a dose of 10 mg/kg (no. of animals treated /protected); activity value is 3/4; assay type: functional, Mus musculus
[3] = Antiepileptic activity in male CF1 mice 4 hr after administration measured in neurological toxicity (Tox) test at a dose of 100 mg/kg (no. of animals treated /protected); activity value is 0/4; assay type: functional, Mus musculus
[4] = Antiepileptic activity in male CF1 mice 30 min after administration measured in maximum electroshock seizure(MES) test at a dose of 100 mg/kg (no. of animals treated /protected); activity value is 3/3; assay type: functional, Mus musculus
[5] = Antiepileptic activity in male CF1 mice 0.25 hr after oral administration measured in maximum electroshock seizure(MES) test at a dose of 50 mg/kg (no. of animals treated /protected); activity value is 2/4; assay type: functional, Mus musculus
[6] = Protective index was measured as TD50/ED50 in rat on oral administration; assay type: ADME, organism-based; conditions: in vivo, read-out: PI
[7] = Dose protecting 50% of the mice from tonic hind limb extension at the time of peak convulsant effect after po administration.; assay type: functional; conditions: Mus musculus, Hindlimb
Outline: (§1)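 Phase II quantification in CF1 male mice (ca. 24–34 g), dosing ip or po in 0.5% methylcellulose suspension. ED50 is protection from tonic hind limb extension in MES. TD50 is rotorod neurotoxicity. Both were read at time of peak effect and derived by Litchfield–Wilcoxon with 95% confidence limits.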

[8] = Antiepileptic activity in male CF1 mice 1 hr after oral administration measured in neurological toxicity (Tox) test at a dose of 50 mg/kg (no. of animals treated /protected); activity value is 0/4; assay type: functional, Mus musculus
[9] = tested on: Rattus norvegicus; experiment: Average seizure score for the rat cornea 0.5 hr after peroral administration of 60 mg/kg of compound; assay type: functional; conditions: route oral
Outline: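 Sprague-Dawley rats (85–95 g initial) were kindled with 4 s, 8 mA corneal stimulations (butacaine anesthesia) to 10 consecutive stage 5 seizures. After a vehicle shock and a 2-day shock-free period, test drug was given ip or po and a single shock applied at time of peak effect. Seizures were scored on a modified Racine 0–5 scale. ED50 is the dose reducing severity by 50% (Litchfield–Wilcoxon).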

[10] = Protective index was measured as TD50/MES ED50 in mice on po administration; assay type: ADME, organism-based; conditions: mouse, in vivo, read-out: PI
Outline: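 Male CF1 mice (ca. 24–34 g) dosed orally with 0.5% methylcellulose suspension. MES ED50 (protection of 50% from tonic hind limb extension) and rotorod TD50, each determined at time of peak effect by Litchfield and Wilcoxon. PI = TD50/MES ED50.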

[11] = Time of peak anticonvulsant effect in CF1 MICE after po administration.; assay type: functional, Mus musculus
Outline: (§2)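 Male CF1 mice (ca. 24–34 g), compound in 0.5% methylcellulose suspension given ip or po; time (h) at which MES protection (against tonic hind limb extension) peaked was recorded and used for ED50 determination.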

[12] = Time of peak anticonvulsant effect in CF1 MICE after ip administration.; assay type: functional, Mus musculus; outline: as §2
[13] = Antiepileptic activity in male CF1 mice 4 hr after administration measured in subcutaneous pentylenetetrazole (scMet) test at a dose of 100 mg/kg; activity value is 0/1; assay type: functional, Mus musculus
[14] = Dose producing neurotoxic effects in 50% of the CF1 mice after intraperitoneal administration.; assay type: ADME; conditions: CF1, mouse, in vivo, ip; outline: as §1

Question: Which Activity [1] does the source give for `COC(=O)C1C(=O)C=C(Nc2ccc(Cl)cc2)CC1C` (centres undefined) here?
Answer: 0

Question: And the Activity [2]?
Answer: 3

Question: And the Activity [3]?
Answer: 0

Question: And the Activity [4]?
Answer: 3

Question: For `COC(=O)C1C(=O)C=C(NCc2ccccc2)CC1C` (centres undefined), which Activity [5] is on record?
Answer: 2

Question: What about the selectivity ratio [6] of the same molecule?
Answer: 18.7

Question: What about the ED50 [7] of the same molecule?
Answer: 162 mg/kg

Question: What about the Activity [8] of the same molecule?
Answer: 0

Question: What about the Average seizure score [9] of the same molecule?
Answer: 3

Question: And the selectivity ratio [10]?
Answer: > 3.1

Question: What about the TPE [11] of the same molecule?
Answer: 0.5 h

Question: What about the TPE [12] of the same molecule?
Answer: 0.5 h

Question: And the Activity [13]?
Answer: 0

Question: And the TD50 [14]?
Answer: > 500 mg/kg
